# Experimental data taken from ChEMBL document CHEMBL1156924, “Structure-activity relationships of diphenylpiperazine N-type calcium channel inhibitors” (Bioorg Med Chem Lett, 2010).
# Columns and labels:
# [1] = Half life at Sprague-Dawley rat at 10 mg/kg, po; assay type: ADME, organism-based; parameters: dose 10 mg/kg, route oral; details: in vivo
# Procedure, shortened: (§1)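 Rat plasma PK after a single 10 mg/kg oral dose, with a 2 mg/kg intravenous arm used for comparison. Results are means of 2–3 animals. […] Cmax is the highest observed plasma level and Tmax the time at which it occurs. t1/2 is the terminal elimination half-life.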
# [2] = system: Rattus norvegicus; experiment: Analgesic activity in Sprague-Dawley rat assessed as inhibition of spinal nerve injury-induced mechanical allodynia at 30 mg/kg, po after 60-90 mins; assay type: functional; parameters: scale not given: the % may be the effect or the level left
# Procedure, shortened: (§2)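 Chung spinal nerve ligation model in male Sprague-Dawley rats (200–300 g), operated under halothane. Dosing was a single 30 mg/kg oral dose in propylene glycol (3 ml/kg), n = 5–7, given after baseline testing. Mechanical allodynia was measured as von Frey paw-withdrawal threshold and thermal hyperalgesia by paw withdrawal. Testing ran at 30 min intervals to 120 min, and the value reported is maximum % activity.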
# [3] = Cmax at Sprague-Dawley rat at 2 mg/kg, iv; assay type: ADME, organism-based; parameters: dose 2 mg/kg, route intravenous; details: in vivo
# [4] = biological target: T1, Voltage-dependent L-type calcium channel alpha1C/alpha2delta/beta1b (Homo sapiens, UniProt Q13936); experiment: Inhibition of L type calcium channel alpha-1c/alpha-2-delta-1/beta-1b expressed in HEK293 cells in presence of -100 mV holding potential by whole-cell patch clamp method; assay type: cell-based
# Procedure, shortened: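 Manual whole-cell patch clamp in HEK cells transiently expressing rat CaV2.2 (N-type) or CaV1.2 (L-type) with α2δ-1 and β1b. Barium currents (5 mM BaCl2 external, pH 7.2; Cs-methanesulfonate internal) were stepped from −100 mV to +10 mV, using 3–5 cells per compound. Estimated IC50 = [D]/((1/fr) − 1), calculated from a single concentration assuming 1:1 binding.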
# [5] = Tmax at Sprague-Dawley rat at 10 mg/kg, po; assay type: ADME, organism-based; parameters: dose 10 mg/kg, route oral; details: in vivo; procedure, shortened: as §1
# [6] = AUC (0 to 24 hrs) at Sprague-Dawley rat at 10 mg/kg, po; assay type: ADME, organism-based; parameters: time < 24 hr, dose 10 mg/kg, route oral; details: plasma; procedure, shortened: as §1
# [7] = biological target: N-type calcium channel alpha-1b/alpha2delta-1/beta-1b (Homo sapiens, UniProt Q00975); experiment: Inhibition of N type calcium channel alpha-1b/alpha-2-delta-1/beta-1b expressed in HEK293 cells at holding potential of -100 mV by whole-cell patch clamp method; assay type: cell-based
# [8] = system: Rattus norvegicus; experiment: Analgesic activity in Sprague-Dawley rat assessed as inhibition of spinal nerve injury-induced thermal hyperalgesia at 30 mg/kg, po after 60-90 mins; assay type: functional; parameters: scale not given: the % may be the effect or the level left; procedure, shortened: as §2
# [9] = Cmax at Sprague-Dawley rat at 10 mg/kg, po; assay type: ADME, organism-based; parameters: dose 10 mg/kg, route oral; details: in vivo; procedure, shortened: as §1
# [10] = Aqueous solubility at pH 7.4; assay type: physicochemical
# Procedure, shortened: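 Thermodynamic equilibrium solubility following the OECD water solubility method. Quantification was by LC/MS/MS, interpolating saturation solubility from a regression calibration curve of standards.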
# [11] = Oral bioavailability at Sprague-Dawley rat at 10 mg/kg; assay type: ADME, organism-based; details: in vivo; procedure, shortened: as §1
# [12] = AUC (0 to 24 hrs) at Sprague-Dawley rat at 2 mg/kg, iv; assay type: ADME, organism-based; parameters: time < 24 hr, dose 2 mg/kg, route intravenous; details: plasma
# [13] = biological target: T1, Voltage-dependent L-type calcium channel alpha1C/alpha2delta/beta1b; experiment: Inhibition of L-type calcium channel alpha-1c/alpha-2-delta-1/beta-1b expressed in HEK293 cells by FLIPR method; assay type: cell-based
# Procedure, shortened: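 HEK cells stably co-expressing CaV1.2 and Kir2.3 were loaded with Fluo-4 (45 min, 29 °C) and held in 30 mM KCl buffer (pH 7.4), giving a partially inactivated state. Calcium entry was evoked with 130 mM KCl stimulation buffer and fluorescence read for 3 min. An 8-point concentration series (0.003–10) was fitted with a logistic function.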
# [14] = Half life at Sprague-Dawley rat at 2 mg/kg, iv; assay type: ADME, organism-based; parameters: dose 2 mg/kg, route intravenous; details: in vivo
# Sequence of N-type calcium channel alpha-1b/alpha2delta-1/beta-1b (Q00975 whole entry): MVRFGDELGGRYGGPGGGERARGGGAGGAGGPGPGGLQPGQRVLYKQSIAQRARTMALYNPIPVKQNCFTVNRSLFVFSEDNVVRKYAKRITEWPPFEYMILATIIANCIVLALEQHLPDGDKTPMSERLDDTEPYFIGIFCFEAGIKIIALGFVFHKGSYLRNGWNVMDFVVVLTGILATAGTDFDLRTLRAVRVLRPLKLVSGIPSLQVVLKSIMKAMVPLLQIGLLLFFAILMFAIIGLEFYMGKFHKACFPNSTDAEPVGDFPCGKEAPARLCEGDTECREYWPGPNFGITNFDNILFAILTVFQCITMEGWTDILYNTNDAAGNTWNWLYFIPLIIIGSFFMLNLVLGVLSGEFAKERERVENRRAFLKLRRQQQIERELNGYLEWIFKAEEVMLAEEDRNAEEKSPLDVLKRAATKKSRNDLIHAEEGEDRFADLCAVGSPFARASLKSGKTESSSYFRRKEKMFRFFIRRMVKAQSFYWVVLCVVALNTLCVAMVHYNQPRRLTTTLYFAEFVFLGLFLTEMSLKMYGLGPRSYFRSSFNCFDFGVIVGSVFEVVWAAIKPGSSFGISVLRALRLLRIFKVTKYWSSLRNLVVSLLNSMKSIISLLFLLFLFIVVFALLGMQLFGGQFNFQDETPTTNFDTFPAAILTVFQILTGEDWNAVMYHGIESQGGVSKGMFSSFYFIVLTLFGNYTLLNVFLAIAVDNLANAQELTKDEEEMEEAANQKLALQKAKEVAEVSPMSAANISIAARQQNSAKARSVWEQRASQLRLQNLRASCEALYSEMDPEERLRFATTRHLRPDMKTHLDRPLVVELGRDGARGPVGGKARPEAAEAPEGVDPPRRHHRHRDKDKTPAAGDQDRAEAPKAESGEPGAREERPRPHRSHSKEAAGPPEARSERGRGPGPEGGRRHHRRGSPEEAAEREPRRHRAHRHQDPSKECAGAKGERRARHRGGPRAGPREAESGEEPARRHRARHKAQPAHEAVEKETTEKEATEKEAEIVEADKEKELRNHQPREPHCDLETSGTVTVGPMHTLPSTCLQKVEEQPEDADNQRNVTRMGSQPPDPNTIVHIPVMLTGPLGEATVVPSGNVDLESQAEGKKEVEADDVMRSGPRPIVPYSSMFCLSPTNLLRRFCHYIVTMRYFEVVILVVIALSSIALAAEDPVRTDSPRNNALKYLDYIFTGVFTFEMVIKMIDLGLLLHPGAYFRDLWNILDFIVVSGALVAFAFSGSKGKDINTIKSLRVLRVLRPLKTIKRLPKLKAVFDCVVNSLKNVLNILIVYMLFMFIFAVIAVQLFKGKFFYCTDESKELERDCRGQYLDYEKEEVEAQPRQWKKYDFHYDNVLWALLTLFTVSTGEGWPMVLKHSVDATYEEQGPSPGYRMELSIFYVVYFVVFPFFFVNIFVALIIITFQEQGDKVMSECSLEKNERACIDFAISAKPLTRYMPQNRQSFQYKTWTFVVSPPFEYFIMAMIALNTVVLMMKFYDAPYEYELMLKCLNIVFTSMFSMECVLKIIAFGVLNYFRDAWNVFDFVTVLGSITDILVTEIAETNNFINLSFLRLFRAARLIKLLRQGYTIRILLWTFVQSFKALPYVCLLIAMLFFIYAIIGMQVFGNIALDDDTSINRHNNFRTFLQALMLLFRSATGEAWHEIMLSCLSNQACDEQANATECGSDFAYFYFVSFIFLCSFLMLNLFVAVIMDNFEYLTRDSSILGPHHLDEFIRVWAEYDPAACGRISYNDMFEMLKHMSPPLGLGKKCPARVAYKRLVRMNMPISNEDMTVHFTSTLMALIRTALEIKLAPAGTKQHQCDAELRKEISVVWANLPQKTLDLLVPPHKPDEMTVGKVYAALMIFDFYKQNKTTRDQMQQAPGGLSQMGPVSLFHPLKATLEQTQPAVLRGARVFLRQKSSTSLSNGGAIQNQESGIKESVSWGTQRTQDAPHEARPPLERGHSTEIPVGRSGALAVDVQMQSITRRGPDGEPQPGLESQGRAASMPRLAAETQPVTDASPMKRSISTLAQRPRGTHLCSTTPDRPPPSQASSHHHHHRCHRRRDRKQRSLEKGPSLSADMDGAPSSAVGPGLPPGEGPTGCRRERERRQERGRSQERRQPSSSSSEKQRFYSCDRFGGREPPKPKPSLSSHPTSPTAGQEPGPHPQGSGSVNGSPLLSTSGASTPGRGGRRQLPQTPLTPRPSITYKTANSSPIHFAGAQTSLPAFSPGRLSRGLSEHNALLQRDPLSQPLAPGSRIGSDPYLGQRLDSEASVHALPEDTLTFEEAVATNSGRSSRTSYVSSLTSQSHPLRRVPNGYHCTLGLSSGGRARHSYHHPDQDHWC
# Sequence of N-type calcium channel alpha-1b/alpha2delta-1/beta-1b (P54289 25-956 partner limits assumed): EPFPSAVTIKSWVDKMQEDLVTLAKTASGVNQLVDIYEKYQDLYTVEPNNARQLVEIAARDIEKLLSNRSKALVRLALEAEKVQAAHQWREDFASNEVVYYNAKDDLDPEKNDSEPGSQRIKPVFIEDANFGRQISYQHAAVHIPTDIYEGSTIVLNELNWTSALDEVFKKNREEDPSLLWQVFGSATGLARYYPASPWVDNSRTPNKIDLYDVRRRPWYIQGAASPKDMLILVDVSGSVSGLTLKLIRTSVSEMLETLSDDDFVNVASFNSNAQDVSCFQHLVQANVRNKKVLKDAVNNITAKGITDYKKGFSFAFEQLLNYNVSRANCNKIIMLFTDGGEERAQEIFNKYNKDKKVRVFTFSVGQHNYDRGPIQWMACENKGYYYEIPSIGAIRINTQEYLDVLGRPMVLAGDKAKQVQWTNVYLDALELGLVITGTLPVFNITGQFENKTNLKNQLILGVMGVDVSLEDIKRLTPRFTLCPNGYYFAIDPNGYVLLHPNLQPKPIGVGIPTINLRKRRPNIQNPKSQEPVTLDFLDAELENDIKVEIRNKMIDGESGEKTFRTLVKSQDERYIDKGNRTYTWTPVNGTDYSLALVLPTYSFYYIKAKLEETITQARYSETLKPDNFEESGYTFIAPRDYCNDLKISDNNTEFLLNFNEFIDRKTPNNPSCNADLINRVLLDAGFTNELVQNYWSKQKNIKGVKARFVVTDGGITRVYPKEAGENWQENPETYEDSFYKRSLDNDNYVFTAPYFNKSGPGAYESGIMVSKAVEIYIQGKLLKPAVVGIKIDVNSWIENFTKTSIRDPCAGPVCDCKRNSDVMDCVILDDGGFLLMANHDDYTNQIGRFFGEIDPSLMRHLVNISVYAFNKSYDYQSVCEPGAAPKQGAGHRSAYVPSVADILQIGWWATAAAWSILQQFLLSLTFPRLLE
# Sequence of N-type calcium channel alpha-1b/alpha2delta-1/beta-1b (P54289 957-1103 partner limits assumed): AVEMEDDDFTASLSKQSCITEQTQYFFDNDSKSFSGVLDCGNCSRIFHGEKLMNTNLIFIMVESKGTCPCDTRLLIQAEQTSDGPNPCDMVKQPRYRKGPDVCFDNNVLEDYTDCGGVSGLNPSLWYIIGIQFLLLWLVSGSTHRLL
# Sequence of N-type calcium channel alpha-1b/alpha2delta-1/beta-1b (Q02641 whole entry partner): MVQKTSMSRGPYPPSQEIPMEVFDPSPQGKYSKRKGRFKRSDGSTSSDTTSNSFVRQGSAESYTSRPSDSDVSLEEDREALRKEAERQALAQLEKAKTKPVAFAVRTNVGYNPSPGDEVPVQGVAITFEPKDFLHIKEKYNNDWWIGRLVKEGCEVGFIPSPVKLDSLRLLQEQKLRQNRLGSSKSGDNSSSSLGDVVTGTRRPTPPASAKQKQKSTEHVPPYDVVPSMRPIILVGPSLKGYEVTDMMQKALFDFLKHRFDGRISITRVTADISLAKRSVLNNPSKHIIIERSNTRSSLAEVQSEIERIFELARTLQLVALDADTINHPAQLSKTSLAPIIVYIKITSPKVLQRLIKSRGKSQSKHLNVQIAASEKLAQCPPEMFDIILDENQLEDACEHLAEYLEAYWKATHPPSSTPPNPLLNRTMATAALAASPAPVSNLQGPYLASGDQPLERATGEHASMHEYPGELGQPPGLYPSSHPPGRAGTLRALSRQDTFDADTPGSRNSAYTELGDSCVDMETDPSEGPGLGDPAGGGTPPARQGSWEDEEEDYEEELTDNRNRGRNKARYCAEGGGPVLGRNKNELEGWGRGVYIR
compound,measurement,setting,value
O=C(NC(c1ccccc1)c1ccccc1)N1CCN(C(c2ccccc2)c2ccccc2)CC1,half-life,[1],6 h
same,Activity,[2],80.9%
same,Cmax,[3],2930 nM
same,IC50,[4],1840 nM
same,Tmax,[5],2 h
same,AUC(0-t) at 24 h,[6],2.79 µM·h
same,IC50,[7],150 nM
same,Activity,[8],97.9%
same,Cmax,[9],292 nM
same,solubility,[10],0.38 µg/mL
same,bioavailability,[11],22%
same,AUC(0-t) at 24 h,[12],2.5 µM·h
same,IC50,[13],3500 nM
same,half-life,[14],11 h
O=C(CC(c1ccccc1)c1ccccc1)N1CCN(C(c2ccccc2)c2cccc(Cl)c2)CC1 (configuration not stated),half-life,[1],6 h
same,Activity,[2],27.6%
same,Cmax,[3],2550 nM
same,IC50,[4],8500 nM
same,Tmax,[5],3 h
same,AUC(0-t) at 24 h,[6],5.3 µM·h
same,IC50,[7],40 nM
same,Activity,[8],95.1%
same,Cmax,[9],582 nM
same,solubility,[10],0.37 µg/mL
same,bioavailability,[11],66%
same,AUC(0-t) at 24 h,[12],1.6 µM·h
same,IC50,[13],6200 nM
same,half-life,[14],8 h
O=C(CC(c1ccccc1)c1ccccc1)N1CCN(C(c2ccccc2)c2cccc(C(F)(F)F)c2)CC1 (configuration not stated),half-life,[1],4 h
same,Activity,[2],2.6%
same,Cmax,[3],2540 nM
same,IC50,[4],6600 nM
same,Tmax,[5],5 h
same,AUC(0-t) at 24 h,[6],4.67 µM·h
same,IC50,[7],110 nM
same,Activity,[8],24.2%
same,Cmax,[9],518 nM
same,solubility,[10],0.14 µg/mL
same,bioavailability,[11],65%
same,AUC(0-t) at 24 h,[12],1.44 µM·h
same,IC50,[13],1800 nM
same,half-life,[14],5 h
